# Data from ChEMBL document CHEMBL3596093, “Synthesis and antimicrobial evaluation of 5-aryl-1,2,4-triazole-3-thione derivatives containing a rhodanine moiety” (2015).
# Legend:
# Pseudomonas aeruginosa [1] = experiment: Antibacterial activity against Pseudomonas aeruginosa 2004 after 24 hrs by two-fold serial dilution method; assay type: functional; details: Pseudomonas aeruginosa, 2004, 24 h
# How it was run: (§1)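 Strains grown to mid-log phase in Mueller-Hinton broth, then diluted 1000-fold in the same broth to about 10^5 CFU/mL. Compounds were made up as DMSO stocks and two-fold serially diluted from a final top concentration of 64 µg/mL. Incubation was 37 °C for 24 h. Growth was read as absorbance at 630 nm on a microplate reader. MIC assays were run in triplicate.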
# Staphylococcus aureus [2] = experiment: Bactericidal activity against methicillin-resistant Staphylococcus aureus CCARM 3167 after 24 hrs by agar plate method; assay type: functional; details: CCARM 3167, 24 h
# How it was run: (§2)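 5 µL from each well without visible growth plated on fresh Mueller-Hinton agar, then 37 °C for a further 24 h. MBC is the lowest concentration giving no visible colonies. Run in triplicate.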
# Escherichia coli [3] = experiment: Antibacterial activity against Escherichia coli KCTC 1924 after 24 hrs by two-fold serial dilution method; assay type: functional; details: KCTC 1924, 24 h; how it was run: as §1
# Streptococcus mutans [4] = experiment: Bactericidal activity against Streptococcus mutans 3065 after 24 hrs by agar plate method; assay type: functional; details: Streptococcus mutans, 3065, 24 h
# How it was run: (§3)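 Samples of 5 µL from MIC wells with no visible growth were plated onto fresh Mueller-Hinton agar and incubated a further 24 h at 37 °C. MBC is the lowest concentration giving no visible colony growth on the agar. Assays were run in triplicate.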
# Staphylococcus aureus [5] = experiment: Antibacterial activity against methicillin-resistant Staphylococcus aureus CCARM 3167 after 24 hrs by two-fold serial dilution method; assay type: functional; details: CCARM 3167, 24 h
# How it was run: (§4)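 Broth microdilution MIC. Bacteria grown to mid-log phase in Mueller-Hinton broth, diluted 1000-fold, about 10^5 CFU/mL. Compounds from DMSO stocks, two-fold serial dilution from a final 64 µg/mL. Incubation at 37 °C for 24 h. Growth read as absorbance at 630 nm on a microplate reader. Run in triplicate.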
# Pseudomonas aeruginosa [6] = experiment: Antibacterial activity against Pseudomonas aeruginosa 2742 after 24 hrs by two-fold serial dilution method; assay type: functional; details: Pseudomonas aeruginosa, 2742, 24 h; how it was run: as §1
# Staphylococcus aureus [7] = experiment: Bactericidal activity against quinolone-resistant Staphylococcus aureus CCARM 3519 after 24 hrs by agar plate method; assay type: functional; details: CCARM 3519, 24 h; how it was run: as §2
# Staphylococcus aureus [8] = experiment: Antibacterial activity against Staphylococcus aureus RN4220 after 24 hrs by two-fold serial dilution method; assay type: functional; details: RN4220, 24 h; how it was run: as §4
# Staphylococcus aureus [9] = experiment: Antibacterial activity against quinolone-resistant Staphylococcus aureus CCARM 3505 after 24 hrs by two-fold serial dilution method; assay type: functional; details: CCARM 3505, 24 h; how it was run: as §4
# Staphylococcus aureus [10] = experiment: Antibacterial activity against quinolone-resistant Staphylococcus aureus CCARM 3519 after 24 hrs by two-fold serial dilution method; assay type: functional; details: CCARM 3519, 24 h; how it was run: as §4
# Staphylococcus aureus [11] = experiment: Ratio of MBC to MIC for Staphylococcus aureus KCTC 503; assay type: functional
# How it was run: (§5)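 The ratio divides MBC by MIC for the same strain. MIC comes from two-fold broth microdilution in Mueller-Hinton broth (about 10^5 CFU/mL, 37 °C, 24 h, absorbance at 630 nm). MBC comes from subculturing 5 µL from clear wells onto Mueller-Hinton agar for another 24 h at 37 °C, taken as the lowest concentration with no colonies.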
# Candida albicans [12] = experiment: Fungicidal activity against Candida albicans 7535 after 24 hrs by agar plate method; assay type: functional; details: Candida albicans, 7535, 24 h
# Staphylococcus aureus [13] = experiment: Ratio of MBC to MIC for Staphylococcus aureus KCTC 209; assay type: functional; how it was run: as §5
# Escherichia coli [14] = experiment: Ratio of MBC to MIC for Escherichia coli KCTC 1924; assay type: functional; how it was run: as §5
# Staphylococcus aureus [15] = experiment: Antibacterial activity against Staphylococcus aureus KCTC 503 after 24 hrs by two-fold serial dilution method; assay type: functional; details: KCTC 503, 24 h; how it was run: as §1
# Staphylococcus aureus [16] = experiment: Antibacterial activity against Staphylococcus aureus KCTC 209 after 24 hrs by two-fold serial dilution method; assay type: functional; details: KCTC 209, 24 h; how it was run: as §1
# Escherichia coli [17] = experiment: Bactericidal activity against Escherichia coli KCTC 1924 after 24 hrs by agar plate method; assay type: functional; details: KCTC 1924, 24 h; how it was run: as §3
# Staphylococcus aureus [18] = experiment: Bactericidal activity against Staphylococcus aureus KCTC 503 after 24 hrs by agar plate method; assay type: functional; details: KCTC 503, 24 h; how it was run: as §2
# Staphylococcus aureus [19] = experiment: Bactericidal activity against methicillin-resistant Staphylococcus aureus CCARM 3506 after 24 hrs by agar plate method; assay type: functional; details: CCARM 3506, 24 h; how it was run: as §2
# Staphylococcus aureus [20] = experiment: Antibacterial activity against methicillin-resistant Staphylococcus aureus CCARM 3506 after 24 hrs by two-fold serial dilution method; assay type: functional; details: CCARM 3506, 24 h; how it was run: as §4
# Staphylococcus aureus [21] = experiment: Bactericidal activity against quinolone-resistant Staphylococcus aureus CCARM 3505 after 24 hrs by agar plate method; assay type: functional; details: CCARM 3505, 24 h; how it was run: as §2
# Candida albicans [22] = experiment: Antifungal activity against Candida albicans 7535 after 24 hrs by two-fold serial dilution method; assay type: functional; details: Candida albicans, 7535, 24 h
# Salmonella typhimurium = experiment: Antibacterial activity against Salmonella typhimurium 2421 after 24 hrs by two-fold serial dilution method; assay type: functional, Salmonella enterica subsp. enterica serovar Typhimurium; details: Salmonella enterica, 2421, 24 h; how it was run: as §1
# Escherichia coli [23] = experiment: Antibacterial activity against Escherichia coli CCARM 1356 after 24 hrs by two-fold serial dilution method; assay type: functional; details: CCARM 1356, 24 h; how it was run: as §1
# Staphylococcus aureus [24] = experiment: Bactericidal activity against Staphylococcus aureus KCTC 209 after 24 hrs by agar plate method; assay type: functional; details: KCTC 209, 24 h; how it was run: as §3
# Staphylococcus aureus [25] = experiment: Bactericidal activity against Staphylococcus aureus RN4220 after 24 hrs by agar plate method; assay type: functional; details: RN4220, 24 h; how it was run: as §3
# Streptococcus mutans [26] = experiment: Antibacterial activity against Streptococcus mutans 3065 after 24 hrs by two-fold serial dilution method; assay type: functional; details: Streptococcus mutans, 3065, 24 h; how it was run: as §1
# [27] = tested on: Staphylococcus aureus subsp. aureus RN4220; experiment: Ratio of MBC to MIC for Staphylococcus aureus RN4220; assay type: functional; how it was run: as §5
Structure (SMILES),MIC (Pseudomonas aeruginosa [1]) [µg/mL],MBC (Staphylococcus aureus [2]) [µg/mL],MIC (Escherichia coli [3]) [µg/mL],MBC (Streptococcus mutans [4]) [µg/mL],MIC (Staphylococcus aureus [5]) [µg/mL],MIC (Pseudomonas aeruginosa [6]) [µg/mL],MBC (Staphylococcus aureus [7]) [µg/mL],MIC (Staphylococcus aureus [8]) [µg/mL],MIC (Staphylococcus aureus [9]) [µg/mL],MIC (Staphylococcus aureus [10]) [µg/mL],MIC (Staphylococcus aureus [15]) [µg/mL],MBC (Staphylococcus aureus [18]) [µg/mL],MBC (Staphylococcus aureus [19]) [µg/mL],MIC (Staphylococcus aureus [20]) [µg/mL],MBC (Staphylococcus aureus [21]) [µg/mL],MIC (Candida albicans [22]) [µg/mL],MIC (Salmonella typhimurium) [µg/mL],MIC (Escherichia coli [23]) [µg/mL],MBC (Staphylococcus aureus [25]) [µg/mL],MIC (Streptococcus mutans [26]) [µg/mL],further results
O=C(O)[C@H](Cc1ccccc1)N1C(=O)/C(=C/c2ccc(/C=N/n3c(-c4cccc(Cl)c4)n[nH]c3=S)cc2)SC1=S,> 128,8,8,> 32,8,> 128,32,8,8,8,8,16,16,16,32,8,> 128,> 128,8,4,Ratio (Staphylococcus aureus [11]): <=4; MFC (Candida albicans [12]): 8 µg/mL; Ratio (Staphylococcus aureus [13]): 2; Ratio (Escherichia coli [14]): <=4; MIC (Staphylococcus aureus [16]): 8 µg/mL; MBC (Escherichia coli [17]): 8 µg/mL; MBC (Staphylococcus aureus [24]): 16 µg/mL
O=C(O)[C@H](Cc1ccccc1)N1C(=O)/C(=C/c2ccc(/C=N/n3c(-c4ccccc4)n[nH]c3=S)cc2)SC1=S,> 128,16,> 128,16,8,> 128,32,8,8,8,8,8,32,8,32,> 64,> 128,> 128,16,8,Ratio (Staphylococcus aureus [11]): <=4; Ratio [27]: 2; MIC (Staphylococcus aureus [16]): > 64 µg/mL
COc1c(N2C[C@@H]3CCCN[C@@H]3C2)c(F)cc2c(=O)c(C(=O)O)cn(C3CC3)c12 [MOXIFLOXACIN],2,1,,0.25,1,,4,0.25,4,4,2,2,1,1,4,0.5,0.5,128,0.25,0.25,MFC (Candida albicans [12]): 0.5 µg/mL
O=C(O)[C@H](Cc1ccccc1)N1C(=O)/C(=C/c2ccc(/C=N/n3c(-c4ccccc4Cl)n[nH]c3=S)cc2)SC1=S,> 128,32,> 128,> 128,16,> 128,> 128,16,16,16,16,64,64,16,> 128,> 64,> 128,> 128,32,16,Ratio (Staphylococcus aureus [11]): <=4; Ratio [27]: 2; MIC (Staphylococcus aureus [16]): > 64 µg/mL
COc1c(N2CCNC(C)C2)c(F)cc2c(=O)c(C(=O)O)cn(C3CC3)c12 (stereo unspecified) [GATIFLOXACIN],1,2,2,0.5,2,1,4,0.25,8,4,4,4,2,2,8,0.5,0.5,16,0.25,0.5,MFC (Candida albicans [12]): 0.5 µg/mL; MIC (Staphylococcus aureus [16]): 2 µg/mL; MBC (Escherichia coli [17]): 2 µg/mL; MBC (Staphylococcus aureus [24]): 2 µg/mL
